Laboratory results from ChEMBL document CHEMBL3616466, “Pyrazolo[3,4-h]quinolines promising photosensitizing agents in the treatment of cancer” (Eur J Med Chem, 2015).

Assays:
Format in all cases: functional
LoVo [1] = assay: Cytotoxicity against human LoVo cells assessed as growth inhibition after 72 hrs by MTT assay
In short: (§1)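 Cells (5 × 10³ per well) pre-incubated 24 h at 37 °C, 5% CO₂, then exposed in the dark to serial concentrations diluted from DMSO stock into complete medium for 72 h at 37 °C. Viability read by MTT; GI50 derived. LoVo in Ham's F-12, MCF-7 and A-549 in DMEM, all with 10% FBS and penicillin/streptomycin.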

Jurkat [2] = assay: Photocytotoxicity against human Jurkat cells assessed as growth inhibition at 2.5 J/cm'2 irradiation for 30 mins followed by drug treated for 72 hrs by MTT assay; settings: light or radiation study
In short: (§2)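 Cells seeded at 5 × 10³ per well and pre-incubated 24 h. Drug dilutions in HBSS (pH 7.2, from DMSO stock) added for 30 min at 37 °C, then UV-A irradiation at the stated dose. Drug solution then replaced with culture medium and plates incubated 72 h. Viability by MTT; GI50 from concentration series.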

HL-60 [3] = assay: Photocytotoxicity against human HL60 cells assessed as growth inhibition at 1.25 J/cm'2 irradiation for 30 mins followed by drug treated for 72 hrs by MTT assay; settings: HL-60, light or radiation study; in short: as §2
LoVo [4] = assay: Photocytotoxicity against human LoVo cells assessed as growth inhibition at 2.5 J/cm'2 irradiation for 30 mins followed by drug treated for 72 hrs by MTT assay; settings: light or radiation study; in short: as §2
A549 [5] = assay: Photocytotoxicity against human A549 cells assessed as growth inhibition at 2.5 J/cm'2 irradiation for 30 mins followed by drug treated for 72 hrs by MTT assay; settings: A549, light or radiation study; in short: as §2
A549 [6] = assay: Photocytotoxicity against human A549 cells assessed as growth inhibition at 3.75 J/cm'2 irradiation for 30 mins followed by drug treated for 72 hrs by MTT assay; settings: A549, light or radiation study; in short: as §2
HL-60 [7] = assay: Cytotoxicity against human HL60 cells assessed as growth inhibition after 72 hrs by MTT assay; settings: HL-60, 72 h
MCF7 [8] = assay: Photocytotoxicity against human MCF7 cells assessed as growth inhibition at 3.75 J/cm'2 irradiation for 30 mins followed by drug treated for 72 hrs by MTT assay; settings: MCF7, light or radiation study; in short: as §2
LoVo [9] = assay: Photocytotoxicity against human LoVo cells assessed as growth inhibition at 3.75 J/cm'2 irradiation for 30 mins followed by drug treated for 72 hrs by MTT assay; settings: light or radiation study; in short: as §2
MCF7 [10] = assay: Photocytotoxicity against human MCF7 cells assessed as growth inhibition at 2.5 J/cm'2 irradiation for 30 mins followed by drug treated for 72 hrs by MTT assay; settings: MCF7, light or radiation study; in short: as §2
MCF7 [11] = assay: Cytotoxicity against human MCF7 cells assessed as growth inhibition after 72 hrs by MTT assay; settings: MCF7, 72 h; in short: as §1
A549 [12] = assay: Cytotoxicity against human A549 cells assessed as growth inhibition after 72 hrs by MTT assay; settings: A549, 72 h; in short: as §1
Jurkat [13] = assay: Cytotoxicity against human Jurkat cells assessed as growth inhibition after 72 hrs by MTT assay
HL-60 [14] = assay: Photocytotoxicity against human HL60 cells assessed as growth inhibition at 2.5 J/cm'2 irradiation for 30 mins followed by drug treated for 72 hrs by MTT assay; settings: HL-60, light or radiation study; in short: as §2
Jurkat [15] = assay: Photocytotoxicity against human Jurkat cells assessed as growth inhibition at 1.25 J/cm'2 irradiation for 30 mins followed by drug treated for 72 hrs by MTT assay; settings: light or radiation study; in short: as §2

Row | Compound | GI50 (LoVo [1]) [µM] | GI50 (Jurkat [2]) [µM] | GI50 (HL-60 [3]) [µM] | GI50 (LoVo [4]) [µM] | GI50 (A549 [5]) [µM] | GI50 (A549 [6]) [µM] | GI50 (HL-60 [7]) [µM] | GI50 (MCF7 [8]) [µM] | GI50 (LoVo [9]) [µM] | GI50 (MCF7 [10]) [µM] | GI50 (MCF7 [11]) [µM] | GI50 (A549 [12]) [µM] | GI50 (Jurkat [13]) [µM] | GI50 (HL-60 [14]) [µM] | GI50 (Jurkat [15]) [µM]
1 | O=c1[nH]c2c(cc1S(=O)(=O)c1ccccc1)CCc1c-2cnn1-c1cccc(Cl)c1 | > 20 | > 20 | > 20 | > 20 | 14.1 | 9.53 | > 20 | > 20 | > 20 | > 20 | > 20 | 6.41 | 4.55 | > 20 | > 20
2 | O=c1[nH]c2c(cc1S(=O)(=O)c1ccccc1)CCc1c-2cnn1Cc1ccccc1 |  | 6.88 | > 20 | > 20 | > 20 | > 20 |  | > 20 | 14.5 | > 20 |  |  |  | 5.06 | > 20
3 | COc1ccc(-n2ncc3c2CCc2cc(S(=O)(=O)c4ccccc4)c(OCc4ccccc4)nc2-3)cc1 |  | > 20 | > 20 | > 20 | > 20 | 5.74 |  | > 20 | 2.76 | > 20 |  |  |  | 9.09 | > 20
4 | O=c1ccc2ccc3occc3c2o1 [ANGELICIN] |  | 1 |  | 4 |  |  |  | 1.5 | 1.11 | 4.42 |  |  |  | 1.2 | 
5 | Cn1c2c(cc(S(=O)(=O)c3ccccc3)c1=O)CCc1c-2cnn1-c1ccccc1Cl |  | 5.21 | 11.5 | > 20 | > 20 | 13 |  | 12.6 | 13.1 | > 20 |  |  |  | 4.82 | > 20
6 | CCOC(=O)c1cc2c(nc1OC)-c1cnn(-c3ccc(Cl)cc3)c1CC2 |  | 1.81 | 5.38 | 2.79 | 3.68 | 2.3 |  | > 20 | 1.13 | > 20 |  |  |  | 1.71 | 4.47
7 | COc1nc2c(cc1S(=O)(=O)c1ccccc1)CCc1c-2cnn1Cc1ccccc1 | > 20 | 1.4 | 3.83 | 5.32 | 10.4 | 5.74 | 6.1 | 3.05 | 1.41 | 4 | > 20 | > 20 | 8.43 | 1.3 | 2.48
8 | Cn1c2c(cc(S(=O)(=O)c3ccccc3)c1=O)CCc1c-2cnn1Cc1ccccc1 |  | 5.67 | > 20 | > 20 | > 20 | > 20 |  | > 20 | 13 | > 20 |  |  |  | 6.79 | > 20
9 | COc1nc2c(cc1S(=O)(=O)c1ccccc1)CCc1c-2cnn1C |  | 12.7 | > 20 | > 20 | > 20 | > 20 |  | > 20 | > 20 | > 20 |  |  |  | 9.79 | > 20
10 | COc1nc2c(ccc3c2cnn3-c2ccc(Cl)cc2)cc1S(=O)(=O)c1ccccc1 | > 20 | 0.96 | 2.16 | 1.43 | 3.09 | 0.75 | > 20 | 3.23 | 0.71 | 5.36 | 7.51 | 4.6 | > 20 | 1.2 | 4.23
11 | COc1ccc(-n2ncc3c4[nH]c(=O)c(S(=O)(=O)c5ccccc5)cc4ccc32)cc1 | > 20 | > 20 | > 20 | > 20 | 5.39 | 4.26 | > 20 | > 20 | > 20 | > 20 | 8.36 | 6.56 | > 20 | > 20 | > 20
12 | CCOC(=O)c1cc2c([nH]c1=O)-c1cnn(-c3ccc(Cl)cc3)c1CC2 | > 20 | > 20 | > 20 | > 20 | > 20 | > 20 | > 20 | 9.85 | > 20 | 7.32 | 6.38 | 5 | > 20 | > 20 | > 20
13 | COc1nc2c(cc1S(=O)(=O)c1ccccc1)CCc1c-2cnn1-c1ccccc1Cl | > 20 | 0.9 | 3.78 | 5.73 | 14.3 | 4.8 | 7.17 | 1.59 | 1.78 | 3.13 | > 20 | > 20 | 9.8 | 0.81 | 1.93
14 | COc1ccc(-n2ncc3c2CCc2cc(S(=O)(=O)c4ccccc4)c(=O)[nH]c2-3)cc1 | > 20 |  |  |  |  |  | > 20 |  |  |  | 8.54 | 4.04 | > 20 |  | 
15 | O=c1c(S(=O)(=O)c2ccccc2)cc2c(n1Cc1ccccc1)-c1cnn(-c3ccc(Cl)cc3)c1CC2 | > 20 | 4.97 | > 20 | 11.1 | > 20 | 6.64 | 11.6 | 9.89 | 3.72 | > 20 | > 20 | > 20 | 13.6 | 7.17 | > 20
16 | O=c1[nH]c2c(cc1S(=O)(=O)c1ccccc1)CCc1c-2cnn1-c1ccccc1Cl |  | 3.95 |  | > 20 | 13.3 | 8.97 |  | 10.4 | 10.1 | 13 |  |  |  | 2.76 | 11.3
17 | O=c1[nH]c2c(cc1S(=O)(=O)c1ccccc1)CCc1c-2cnn1-c1ccc(Cl)cc1 | > 20 |  |  |  |  |  | > 20 |  |  |  | 11.2 | 6.25 | > 20 |  | 
18 | COc1ccc(-n2ncc3c2CCc2cc(S(=O)(=O)c4ccccc4)c(=O)n(C)c2-3)cc1 |  | 6.68 | > 20 | > 20 | > 20 | > 20 |  | > 20 | > 20 | > 20 |  |  |  | 7.65 | > 20
19 | O=c1[nH]c2c(ccc3c2cnn3-c2ccc(Cl)cc2)cc1S(=O)(=O)c1ccccc1 | > 20 |  |  |  |  |  | > 20 |  |  |  | 9.26 | 1.46 | > 20 |  | 
20 | Cn1c2c(cc(S(=O)(=O)c3ccccc3)c1=O)CCc1c-2cnn1-c1ccc(Cl)cc1 |  | 3.01 | > 20 | > 20 | > 20 | > 20 |  | > 20 | 11.1 | > 20 |  |  |  | 2.88 | > 20
21 | Cn1c2c(cc(S(=O)(=O)c3ccccc3)c1=O)CCc1c-2cnn1-c1ccccc1 |  | 6.99 | > 20 | > 20 | > 20 | > 20 |  | > 20 | > 20 | > 20 |  |  |  | > 20 | > 20
22 | COc1ccc(-n2ncc3c2CCc2cc(S(=O)(=O)c4ccccc4)c(=O)n(Cc4ccccc4)c2-3)cc1 |  | > 20 | > 20 | > 20 | > 20 | > 20 |  | > 20 | 4.12 | > 20 |  |  |  | > 20 | > 20
23 | CCOC(=O)c1cc2c(nc1OC)-c1cnn(-c3ccc(OC)cc3)c1CC2 |  | 6.43 | 7.71 | 5.81 | 6.99 | 4.67 |  | > 20 | 4.3 | > 20 |  |  |  | 4.69 | 9.93
24 | CCOC(=O)c1cc2c(n(C)c1=O)-c1cnn(-c3ccc(Cl)cc3)c1CC2 |  | > 20 | > 20 | > 20 | > 20 | > 20 |  | > 20 | > 20 | > 20 |  |  |  | 7.67 | > 20
